Compound activity from PubChem BioAssay.
PP1 counter – PP1-alpha (human) inhibition in PP5 counter-screen. P62136. purified PP1alpha, OMFP fluorescence. inhibition, % at 6.7 µM. 0.9% of 320,000 active. AID 2235;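 active = inhibition above the mean inhibition of all tested compounds plus 3 SD, computed separately for each screening campaign, cut at about 15% in these data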
Target sequence (P62136 whole entry, looked up): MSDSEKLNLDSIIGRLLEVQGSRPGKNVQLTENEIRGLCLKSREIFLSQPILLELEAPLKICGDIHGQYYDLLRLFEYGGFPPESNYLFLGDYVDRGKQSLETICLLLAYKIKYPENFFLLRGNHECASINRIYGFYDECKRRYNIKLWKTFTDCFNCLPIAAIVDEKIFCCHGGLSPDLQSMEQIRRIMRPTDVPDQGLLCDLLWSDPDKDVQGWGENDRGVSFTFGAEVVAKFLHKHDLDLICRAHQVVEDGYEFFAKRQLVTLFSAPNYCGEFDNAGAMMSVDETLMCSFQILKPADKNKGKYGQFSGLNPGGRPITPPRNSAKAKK
ZTA counter – counter-screen for EBNA-1 inhibitors: inhibitors of Epstein-Barr virus ZTA; inhibition, % at 11 µM; 0.15% of 320,000 active; ZTA-DNA binding, fluorescence polarization; P03206; in the data active = inhibition above about 33%
Target sequence (P03206 whole entry, looked up): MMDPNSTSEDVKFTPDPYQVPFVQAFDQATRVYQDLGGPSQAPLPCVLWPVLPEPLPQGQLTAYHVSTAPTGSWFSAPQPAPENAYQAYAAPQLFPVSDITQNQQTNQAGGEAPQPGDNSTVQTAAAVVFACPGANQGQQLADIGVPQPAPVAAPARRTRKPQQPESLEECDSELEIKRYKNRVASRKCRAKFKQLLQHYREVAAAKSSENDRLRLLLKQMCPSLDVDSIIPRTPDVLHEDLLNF
core dimer inh – blocks dimerization of HCV core protein; 0.33% of 300,000 active; TR-FRET GST/Flag-core106 dimerization, 1536-well; AID 1899; inhibition, % at 5 µM;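 active = inhibition above the mean of all tested compounds plus 3 SD, set per screening campaign, cut at about 45% in these data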
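Material: GST/Flag-tagged HCV core106 proteins. Incubation: 4 h, 22.5 °C incubation. Read-out basis: inhibition (%) from 671 over 617 nm ratio. Measured by: TR-FRET, excitation 340 nm, emission 617 and 671 nm.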
NS3 helicase inh – inhibitors of Hepatitis C virus NS3 helicase; inhibition, % at 10.9 µM; 0.56% of 290,000 active; AID 1800; NS3 helicase DNA unwinding, Cy5 molecular beacon fluorescence;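 active = inhibition above the mean of all tested compounds plus 3 SD, set per campaign, cut at about 35% in these data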;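 also: 0% = DMSO wells and 100% = thioflavine S control wells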
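System: HCV NS3 helicase fragment; control set: DMSO and thioflavine S; technique: Cy5 fluorescence at 0 and 60 min, beacon hairpin quenching; reagent: beacon DNA duplex substrate plus ATP; replicates: singlicate; schedule: 1 h reaction at 25 °C, ATP-initiated; medium: MOPS buffer pH 6.5 with MgCl2, DTT, Tween20, BSA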
EBNA-1 inh – blocks EBNA-1 binding to DNA; EBNA-1 DNA binding, fluorescence polarization; inhibition, % at 14.8 µM; 0.34% of 300,000 active; in the data active = inhibition above about 28%
Zta DNA confirm – confirmation of Epstein-Barr virus ZTA DNA binding inhibitors | 30% of 320 active | inhibition, % at 11.1 µM | Zta-ZRE DNA binding, fluorescence polarization | shares compounds with ZTA counter;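 active = mean inhibition across triplicate runs above the hit threshold derived for the original primary screen, cut at about 33% in these data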;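 also: 0% = Zta with DMSO and 100% = wells lacking Zta protein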
EBNA1 counter – EBNA-1 DNA binding inhibition, counter-screen for ZTA. fluorescence polarization. 320 tested, under 10 active. shares compounds with ZTA counter. inhibition, % at 14.8 µM; call rule not given here
PP1 inh confirm – human PP1 phosphatase inhibition, confirmation | shares compounds with PP1 counter | purified PP1alpha, OMFP substrate fluorescence | inhibition, % at 6.7 µM | 52% of 1,900 active;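 active = mean PP1 inhibition above a set limit taken from the earlier primary screen, cut at about 15% in these data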
PP5 inh counter – inhibits human PP5 phosphatase in PP1 counter-screen | shares compounds with PP1 counter | inhibition, % at 6.7 µM | 4% of 1,900 active | AID 2360 | purified PP5c, OMFP fluorescence;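 active = mean PP5 inhibition over triplicate wells above about 9.5% taken from the earlier PP1 screen, limit read from the data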
* = called active by the depositor; / = no result shown; ! = not confirmed by another sample. A selection: hits, their analogues and other compounds. The true share with any hit is near 1.9%.

SMILES	PP1 counter	ZTA counter	core dimer inh	NS3 helicase inh	EBNA-1 inh	PP1 inh confirm	PP5 inh counter	others
NS(=O)(=O)c1ccc(-c2ccc(C=C3C(=O)NC(=O)NC3=O)o2)cc1	5	-14	10	26	-3	/	/
O=C(Nc1nccs1)c1c(O)c2c(n(Cc3ccco3)c1=O)CCCC2	0	-9	8	16	-16	/	/
COc1ccc(CCn2c(O)c(C=Nc3ccc(NC(C)=O)cc3)c(=O)[nH]c2=O)cc1OC	-1	60*	2	6	9	/	/	Zta DNA confirm=47*;EBNA1 counter=38*
CCOC(=O)c1cccc(NC(=O)c2c(O)[nH]c(=O)[nH]c2=O)c1	19*	-1	-5	/	-1	12	-2
Cn1cccc1/C=C1\C(=O)NC(=O)N(Cc2ccccc2)C1=O	-1	13	5	13	5	/	/
CC1CC(NC(=O)C2C3CCC(O3)C2C(=O)O)CC(C)(C)C1 (stereo unspecified)	80*	-8	6	8	1	30*	48*
NS(=O)(=O)c1ccc(N=Nc2c(O)[nH]c(=S)[nH]c2=O)cc1	-4	-2	-12	23	-12	/	/
O=c1[nH]c(=O)n(CCC2=CCCCC2)c(O)c1/C=N/Nc1cccc2ccccc12	21*	3	25	18	1	18*	2
CCN(CC)C(=O)c1ccc2c(c1)C1C(Cl)C(Sc3ccccc3[N+](=O)[O-])CC1C(C(=O)O)N2 (stereo unspecified)	19*	54*	20	18	17	2	2	Zta DNA confirm=39*;EBNA1 counter=8
Cc1cc(/C=C2\C(=O)NC(=O)N(c3ccccc3F)C2=O)c(C)n1-c1cc(C(=O)O)cc(C(=O)O)c1	3	33*	-11	27	-2	/	/	Zta DNA confirm=60*;EBNA1 counter=3
C=CCn1c(O)c(C=Nc2ccc(N(CC)CC)cc2)c(=O)[nH]c1=O	2	45*	0	29	7	/	/	Zta DNA confirm=1;EBNA1 counter=-7
Cc1ccc(N=Cc2c(O)n(-c3ccc(C)cc3)c(=O)[nH]c2=O)cc1	0	-4	14	/	-2	/	/
CCN(CC)c1ccc(/C=C2\C(=O)NC(=O)N(Cc3ccco3)C2=O)cc1	-1	2	5	17	1	/	/
CCN(CC)c1ccc(N=Cc2c(O)n(-c3ccc(OC)cc3)c(=O)[nH]c2=O)cc1	5	36*	1	25	-6	/	/	Zta DNA confirm=-5;EBNA1 counter=-11
COC1=C(C)C(=O)O[C@]12C(=O)C(C)=C1CCCCN3[C@H]([C@@H]4C[C@H](C)C(=O)O4)CC[C@]132	-4	4	/	/	/	/	/
Clc1ccc(C(Cn2ccnc2)OCc2csc3c(Cl)cccc23)c(Cl)c1 (stereo unspecified)	32*	22	20	/	11	29*	-1
Clc1ccc(CCC(Cn2ccnc2)Sc2c(Cl)cccc2Cl)cc1 (stereo unspecified)	34*	-3	13	/	-4	28*	-3
CCc1ccc(N2C(=O)NC(=O)/C(=C\C=C\c3ccco3)C2=O)cc1	0	29	6	0	8	/	/
O=C(O)C1C2CCC(O2)C1C(=O)Nc1ccc(F)c(F)c1 (stereo unspecified)	68*	0	2	-3	3	13	22*
O=C(c1cc(C(=O)NCc2ccccc2)c(=O)n(Cc2ccccc2)c1)c1cc(Cl)ccc1O	18*	-3	28	26	6	16*	1
O=c1[nH]c(=S)[nH]c(O)c1N=Nc1cc(S(=O)(=O)Nc2ccc(Cl)cc2)ccc1Cl	21*	-19	/	/	/	25*	2
Cc1cc(C)cc(-n2c(O)c(C=Nc3ccc(N4CCOCC4)cc3)c(=O)[nH]c2=S)c1	-3	12	8	15	-8	/	/
CCN1C[C@]2(CO)CC[C@H](OC)[C@@]34C2[C@H](OC)[C@@](O)(C13)[C@@]1(O)C[C@H](OC)[C@H]2C[C@@H]4[C@@H]1[C@H]2OC	-4	2	-2	0	-8	/	/
COC1C(OC(=O)c2ccc(C)[nH]2)C(O)C(Oc2ccc3c(O)c(NC(=O)c4ccc(O)c(CC=C(C)C)c4)c(=O)oc3c2Cl)OC1(C)C (stereo unspecified)	24*	-1	14	29	14	17*	4
COc1ccccc1N1C(=O)CC(=O)NC1=O	2	-2	-2	12	-15	/	/
SMILES	PP1 counter	ZTA counter	core dimer inh	NS3 helicase inh	EBNA-1 inh	PP1 inh confirm	PP5 inh counter	others
CCN(CC)C(=O)c1ccc(N(Cc2ccccc2)S(C)(=O)=O)cc1	/	/	/	-3	/	/	/
O=C(CCc1nnc2ccc(NCc3ccccc3)nn12)N1CCC2(CC1)OCCO2	-9	-1	-7	8	0	/	/
CN(C)[C@@H]1C(=O)C(C(N)=O)=C(O)[C@@]2(O)C(=O)C3=C(O)c4c(O)cccc4[C@@](C)(O)C3[C@H](O)C12 (stereo partly specified)	20*	14	-6	/	14	14	12*!
N#C/C=C/C#N	-3	6	/	/	/	/	/
CC(=O)c1ccccc1NC(=O)C1C2CCC(O2)C1C(=O)O (stereo unspecified)	72*	2	-6	-1	2	33*	39*
COC(=O)C1=C(c2ccc(OC(F)(F)F)cc2)C[C@@H]2CC[C@H]1N2C(=O)N1CCOCC1	-4	7	/	/	/	/	/
O=C1NC(=O)C(=Cc2ccc(-c3cc(Cl)ccc3[N+](=O)[O-])o2)C(=O)N1	/	/	/	14	/	/	/
Cn1ncnc2c(=O)n(C)c(=O)nc1-2	38*	59*	29	/	1	/	/	Zta DNA confirm=72*;EBNA1 counter=-11
CCN(CC)c1ccc(CNCCc2ccc(F)cc2)cc1	-4	20	-5	-18	3	/	/
